Measured values published in ChEMBL document CHEMBL3244396, “Synthesis and antileukemic activity of 5-substituted 2,3-dihydro-6,7-bis(hydroxymethyl)-1H-pyrrolizine diesters” (J Med Chem, 1977).

What was measured:
[1] = tested on: Mus musculus; experiment: Toxicity in female CDF1 mouse allografted with mouse P388 cells assessed as animal survival at 100 mg/kg, ip administered daily for 9 days as Klucel suspension starting 24 hrs after tumor inoculation; format: organism-based; parameters: dose 100 mg/kg, route intraperitoneal; details: in vivo
Summary of the method: (§1)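 P-388 leukemia ascitic fluid inoculated ip. Compound given ip as a suspension in Klucel (hydroxypropylcellulose), once daily for nine doses beginning 24 h post-inoculation. Acute toxicity assessed as toxicity-day survivors per group. Survival was followed up to 30 days, with 30-day survival counted as "cure". Follows NCI screening protocols.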

[2] = tested on: Mus musculus; experiment: Toxicity in female BDF1 mouse allografted with mouse L1210 cells assessed as animal survival at 50 mg/kg, ip administered daily for 9 days as Klucel suspension starting 24 hrs after tumor inoculation measured on fifth day; format: organism-based; parameters: dose 50 mg/kg, route intraperitoneal; details: in vivo
Summary of the method: (§2)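 L1210 leukemia passaged as ascitic fluid and inoculated ip. Test agent given ip as a Klucel (hydroxypropylcellulose) suspension, nine daily doses starting 24 h after tumor inoculation. Acute toxicity read as toxicity-day survivors per group (out of 6), recorded on day 5. Animal weight difference T − C was also recorded. Follows NCI screening protocols.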

[3] = tested on: L1210; experiment: Antileukemic activity against mouse L1210 cells allografted in female BDF1 mouse assessed as change in body weight at 200 mg/kg, ip administered daily for 9 days as Klucel suspension starting 24 hrs after tumor inoculation; format: functional; details: route intraperitoneal
Summary of the method: (§3)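 Ascitic fluid carrying L1210 cells was inoculated ip. Compound was given ip as a Klucel (hydroxypropylcellulose) suspension in nine daily doses, starting 24 h after inoculation. Body-weight difference (treated minus control) was recorded on day 5. Survival was scored as %T/C of mean survival time.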

[4] = tested on: P388; experiment: Antitumor activity against mouse P388 cells allografted in female CDF1 mouse assessed as change in body weight at 200 mg/kg, ip administered daily for 9 days as Klucel suspension starting 24 hrs after tumor inoculation; format: functional; details: route intraperitoneal
Summary of the method: (§4)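 Ascitic fluid carrying P388 cells was inoculated ip. Compound was given ip in nine daily doses, starting 24 h after inoculation, in Klucel (hydroxypropylcellulose) suspension or in saline with Tween-80. Body-weight difference (treated minus control) was recorded on day 5. Survival was scored as %T/C of median survival time, and 30-day survival counted as cure.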

[5] = tested on: P388; experiment: Antitumor activity against mouse P388 cells allografted in female CDF1 mouse assessed as disease cures by measuring 30-days host survival at 100 mg/kg, ip administered daily for 9 days as Klucel suspension starting 24 hrs after tumor inoculation relative to control; format: functional; details: route intraperitoneal
Summary of the method: (§5)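 P388 leukemia given as an ascitic fluid cell inoculum, ip, to mice of the strain and sex in each line. Nine daily ip doses were given in a Klucel (hydroxypropylcellulose) suspension, starting 24 h after inoculation. Read-out is median survival time as %T/C, with >125 taken as significant; a "cure" means 30-day survival.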

[6] = tested on: L1210; experiment: Antileukemic activity against mouse L1210 cells allografted in female BDF1 mouse assessed as change in body weight at 12.5 mg/kg, ip administered daily for 9 days as Klucel suspension starting 24 hrs after tumor inoculation; format: functional; details: route intraperitoneal; summary of the method: as §3
[7] = tested on: P388; experiment: Antitumor activity against mouse P388 cells allografted in female CDF1 mouse assessed as change in body weight at 100 mg/kg, ip administered daily for 9 days as Klucel suspension starting 24 hrs after tumor inoculation; format: functional; details: route intraperitoneal; summary of the method: as §4
[8] = tested on: Mus musculus; experiment: Toxicity in female BDF1 mouse allografted with mouse L1210 cells assessed as animal survival at 25 mg/kg, ip administered daily for 9 days as Klucel suspension starting 24 hrs after tumor inoculation measured on fifth day; format: organism-based; parameters: dose 25 mg/kg, route intraperitoneal; details: in vivo; summary of the method: as §2
[9] = tested on: L1210; experiment: Antileukemic activity against mouse L1210 cells allografted in female BDF1 mouse assessed as host mean survival time at 50 mg/kg, ip administered daily for 9 days as Klucel suspension starting 24 hrs after tumor inoculation relative to control; format: functional; details: route intraperitoneal
Summary of the method: (§6)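 L1210 leukemia given as an ascitic fluid cell inoculum, ip, to mice of the strain and sex in each line. Test material was given ip for nine daily doses starting 24 h after inoculation, in a Klucel (hydroxypropylcellulose) suspension. Read-out is mean survival time as %T/C versus controls, with >125 taken as significant.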

[10] = tested on: P388; experiment: Antitumor activity against mouse P388 cells allografted in female CDF1 mouse assessed as disease cures by measuring 30-days host survival at 50 mg/kg, ip administered daily for 9 days as Klucel suspension starting 24 hrs after tumor inoculation relative to control; format: functional; details: route intraperitoneal; summary of the method: as §5
[11] = tested on: Mus musculus; experiment: Toxicity in female BDF1 mouse allografted with mouse L1210 cells assessed as animal survival at 100 mg/kg, ip administered daily for 9 days as Klucel suspension starting 24 hrs after tumor inoculation measured on fifth day; format: organism-based; parameters: dose 100 mg/kg, route intraperitoneal; details: in vivo
Summary of the method: (§7)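 Female BDF1 mice bearing ip ascitic L1210 inoculum got nine daily ip doses in a Klucel suspension, starting 24 h after tumor inoculation. Toxicity was scored as toxicity-day survivors out of the group, recorded on the fifth day. Animal weight difference (T − C) was also tabulated.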

[12] = tested on: L1210; experiment: Antileukemic activity against mouse L1210 cells allografted in female BDF1 mouse assessed as change in body weight at 50 mg/kg, ip administered daily for 9 days as Klucel suspension starting 24 hrs after tumor inoculation; format: functional; details: route intraperitoneal; summary of the method: as §3
[13] = tested on: L1210; experiment: Antileukemic activity against mouse L1210 cells allografted in female BDF1 mouse assessed as host mean survival time at 25 mg/kg, ip administered daily for 9 days as Klucel suspension starting 24 hrs after tumor inoculation relative to control; format: functional; details: route intraperitoneal; summary of the method: as §6
[14] = tested on: Mus musculus; experiment: Toxicity in female BDF1 mouse allografted with mouse P388 cells assessed as animal survival at 25 mg/kg, ip administered daily for 9 days as Klucel suspension starting 24 hrs after tumor inoculation; format: organism-based; parameters: dose 25 mg/kg, route intraperitoneal; details: in vivo; summary of the method: as §1
[15] = tested on: L1210; experiment: Antileukemic activity against mouse L1210 cells allografted in female BDF1 mouse assessed as host mean survival time at 12.5 mg/kg, ip administered daily for 9 days as Klucel suspension starting 24 hrs after tumor inoculation relative to control; format: functional; details: route intraperitoneal; summary of the method: as §6
[16] = tested on: Mus musculus; experiment: Toxicity in female CDF1 mouse allografted with mouse P388 cells assessed as animal survival at 200 mg/kg, ip administered daily for 9 days as Klucel suspension starting 24 hrs after tumor inoculation; format: organism-based; parameters: dose 200 mg/kg, route intraperitoneal; details: in vivo; summary of the method: as §1
[17] = tested on: P388; experiment: Antitumor activity against mouse P388 cells allografted in female BDF1 mouse assessed as change in body weight at 25 mg/kg, ip administered daily for 9 days as Klucel suspension starting 24 hrs after tumor inoculation; format: functional; details: route intraperitoneal; summary of the method: as §4
[18] = tested on: L1210; experiment: Antileukemic activity against mouse L1210 cells allografted in female BDF1 mouse assessed as change in body weight at 100 mg/kg, ip administered daily for 9 days as Klucel suspension starting 24 hrs after tumor inoculation; format: functional; details: route intraperitoneal; summary of the method: as §3
[19] = tested on: P388; experiment: Antitumor activity against mouse P388 cells allografted in female BDF1 mouse assessed as disease cures by measuring 30-days host survival at 25 mg/kg, ip administered daily for 9 days as Klucel suspension starting 24 hrs after tumor inoculation relative to control; format: functional; details: route intraperitoneal; summary of the method: as §5
[20] = tested on: L1210; experiment: Antileukemic activity against mouse L1210 cells allografted in female BDF1 mouse assessed as host mean survival time at 200 mg/kg, ip administered daily for 9 days as Klucel suspension starting 24 hrs after tumor inoculation relative to control; format: functional; details: route intraperitoneal; summary of the method: as §6
[21] = tested on: P388; experiment: Antitumor activity against mouse P388 cells allografted in female BDF1 mouse assessed as change in body weight at 12.5 mg/kg, ip administered daily for 9 days as Klucel suspension starting 24 hrs after tumor inoculation; format: functional; details: route intraperitoneal; summary of the method: as §4
[22] = Cytotoxicity against human 9KB cells treated as ethanol solution; format: functional; details: read-out: ED50 (the source's name)
Summary of the method: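 Compound applied as an ethanol solution; activity read out as ED50 under the general screening protocol.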

[23] = tested on: P388; experiment: Antitumor activity against mouse P388 cells allografted in female CDF1 mouse assessed as change in body weight at 50 mg/kg, ip administered daily for 9 days as Klucel suspension starting 24 hrs after tumor inoculation; format: functional; details: route intraperitoneal; summary of the method: as §4
[24] = tested on: L1210; experiment: Antileukemic activity against mouse L1210 cells allografted in female BDF1 mouse assessed as host mean survival time at 100 mg/kg, ip administered daily for 9 days as Klucel suspension starting 24 hrs after tumor inoculation relative to control; format: functional; details: route intraperitoneal; summary of the method: as §6
[25] = tested on: P388; experiment: Antitumor activity against mouse P388 cells allografted in female BDF1 mouse assessed as disease cures by measuring 30-days host survival at 12.5 mg/kg, ip administered daily for 9 days as Klucel suspension starting 24 hrs after tumor inoculation relative to control; format: functional; details: route intraperitoneal; summary of the method: as §5
[26] = tested on: Mus musculus; experiment: Toxicity in female BDF1 mouse allografted with mouse L1210 cells assessed as animal survival at 12.5 mg/kg, ip administered daily for 9 days as Klucel suspension starting 24 hrs after tumor inoculation measured on fifth day; format: organism-based; parameters: dose 12.5 mg/kg, route intraperitoneal; details: in vivo; summary of the method: as §7
[27] = tested on: L1210; experiment: Antileukemic activity against mouse L1210 cells allografted in female BDF1 mouse assessed as change in body weight at 25 mg/kg, ip administered daily for 9 days as Klucel suspension starting 24 hrs after tumor inoculation; format: functional; details: route intraperitoneal; summary of the method: as §3
[28] = tested on: Mus musculus; experiment: Toxicity in female BDF1 mouse allografted with mouse P388 cells assessed as animal survival at 12.5 mg/kg, ip administered daily for 9 days as Klucel suspension starting 24 hrs after tumor inoculation; format: organism-based; parameters: dose 12.5 mg/kg, route intraperitoneal; details: in vivo; summary of the method: as §1
[29] = tested on: Mus musculus; experiment: Toxicity in female CDF1 mouse allografted with mouse P388 cells assessed as animal survival at 50 mg/kg, ip administered daily for 9 days as Klucel suspension starting 24 hrs after tumor inoculation; format: organism-based; parameters: dose 50 mg/kg, route intraperitoneal; details: in vivo; summary of the method: as §1

Compound: CC(=O)OCc1c(COC(C)=O)c(-c2ccc(Cl)cc2)n2c1CCC2
- Activity [1]: Non-toxic
- Activity [2]: Non-toxic
- Activity [3]: -3.8 g
- Activity [4]: 0.5 g
- T/C [5]: 66%
- Activity [6]: 0.7 g
- Activity [7]: -3.3 g
- Activity [8]: Non-toxic
- T/C [9]: 117%
- T/C [10]: 118%
- Activity [11]: Non-toxic
- Activity [12]: -1.8 g
- T/C [13]: 102%
- Activity [14]: Non-toxic
- T/C [15]: 95%
- Activity [16]: Toxic
- Activity [17]: -0.2 g
- Activity [18]: -3.8 g
- T/C [19]: 123%
- T/C [20]: 64%
- Activity [21]: -0.6 g
- EC50 [22]: > 2.8 µg/mL
- Activity [23]: -1.9 g
- T/C [24]: 76%
- T/C [25]: 119%
- Activity [26]: Non-toxic
- Activity [27]: 0.6 g
- Activity [28]: Non-toxic
- Activity [29]: Non-toxic
